Converted amounts (≈) assume the structure as drawn. The source made the active and inactive calls. No cut-off for these calls is given here.
Key:
[1] = tested on: Trypanosoma brucei rhodesiense; test: 50% antitrypanosomal activity against Trypanosoma rhodesiense; assay type: functional, organism-based
In short: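 T. brucei rhodesiense grown axenically in culture medium supplemented with horse serum. IC50 in µg/mL.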

Plasmodium falciparum [2] = test: Antiplasmodial activity against Plasmodium falciparum NF54; assay type: functional, organism-based
In short: (§1)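 P. falciparum (NF54 chloroquine-sensitive, K1 chloroquine-resistant) cultured in vitro in human A+ erythrocytes with Albumax. Readout is inhibition of parasite-specific [3H]hypoxanthine incorporation. IC50 in µg/mL taken from logarithmic dose–response curves.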

Plasmodium falciparum [3] = test: Antiplasmodial activity against Plasmodium falciparum K1; assay type: functional, organism-based; in short: as §1
L6 = test: Cytotoxic effect in rat skeletal muscle myoblast L6 cells; assay type: functional, cell-based
In short: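 Rat L6 skeletal muscle myoblast cells. IC50 in µg/mL.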

Trypanosoma cruzi = test: 50% antitrypanosomal activity against Trypanosoma cruzi; assay type: functional, organism-based
In short: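 Tulahuen strain of T. cruzi expressing E. coli β-galactosidase, grown as intracellular amastigotes in mammalian fibroblasts with drug for 5 days. Viability read colorimetrically from β-galactosidase turnover of chlorophenol red β-D-galactopyranoside, quantified on an ELISA reader. IC50 in µg/mL.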

[4] = target: Tyrosine-protein kinase Lck (Homo sapiens) (UniProt P06239); test: Inhibition of p56 Lck tyrosine kinase at 200 ug/mL (inactive)
Microbotryum violaceum = test: Zone of inhibition from the edge of a circular filter disk impregnated with test substance, against Ustilago violacea (antifungal activity); NA means inactive.; assay type: functional, organism-based
In short: (§2)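 Agar diffusion assay. Filter disks loaded with 0.02 mg sample each. Zone of inhibition measured in mm from the disk edge against the fungi Eurotium repens or Ustilago violacea (Microbotryum violaceum).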

[5] = tested on: Aspergillus pseudoglaucus; test: Zone of inhibition from the edge of a circular filter disk impregnated with test substance, against Eurotium repens (antifungal activity); NA means inactive.; assay type: functional, organism-based; in short: as §2
[6] = Trypanosoma brucei, read-out: IC50
[7] = Plasmodium falciparum, read-out: IC50
[8] = Trypanosoma cruzi, read-out: IC50

Tyrosine-protein kinase Lck (Homo sapiens), sequence (P06239 2-509 limits assumed): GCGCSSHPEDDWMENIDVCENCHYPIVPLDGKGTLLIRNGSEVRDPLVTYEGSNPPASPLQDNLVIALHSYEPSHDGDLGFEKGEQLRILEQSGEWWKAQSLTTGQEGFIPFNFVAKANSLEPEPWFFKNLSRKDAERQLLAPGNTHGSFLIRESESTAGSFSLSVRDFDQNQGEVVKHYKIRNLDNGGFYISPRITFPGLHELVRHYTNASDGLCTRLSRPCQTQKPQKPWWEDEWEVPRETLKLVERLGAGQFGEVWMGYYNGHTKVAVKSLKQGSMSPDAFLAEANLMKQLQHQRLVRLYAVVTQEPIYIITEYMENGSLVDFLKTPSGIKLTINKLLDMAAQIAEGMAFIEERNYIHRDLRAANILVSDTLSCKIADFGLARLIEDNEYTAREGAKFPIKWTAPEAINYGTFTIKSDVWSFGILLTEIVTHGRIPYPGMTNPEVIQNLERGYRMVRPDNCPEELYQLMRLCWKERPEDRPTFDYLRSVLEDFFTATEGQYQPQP

SMILES	IC50 [1, 6] [µg/mL]	IC50 (Plasmodium falciparum [2]; [7]) [µg/mL]	IC50 (Plasmodium falciparum [3]; [7]) [µg/mL]	IC50 (L6) [µg/mL]	IC50 (Trypanosoma cruzi; [8]) [µg/mL]	further results
CCCCC/C=C/C(=O)O[C@H]1C[C@@H]2[C@H](CCCCC(O)CCC)CCC[C@@H]2N(C(=O)c2ccc(Br)cc2)[C@@H]1C (stereo partly specified)	36.9 (≈ 60.9 µM)	0.4 (≈ 0.662 µM)	0.5 (≈ 0.827 µM)	–	–	–
CCCC(O)CCCC[C@@H]1CCC[C@@H]2N[C@H](C)[C@@H](O)C[C@H]12 (stereo in doubt; 1) [listing 1 of 2 here]	–	10 (≈ 33.6 µM)	6.1 (≈ 20.5 µM)	> 30	37.2 (≈ 125 µM)	IC50 [1]: 5.6 µg/mL (≈ 18.8 µM)
CCCC(O)CCCC[C@@H]1CCC[C@@H]2N[C@H](C)[C@@H](O)C[C@H]12 (stereo in doubt; 1) [listing 2 of 2 here]	–	–	–	–	–	NA [4]: inactive
CCCC(O)CCCC[C@@H]1CCC[C@@H]2N[C@H](C)[C@@H](O)C[C@H]12 (stereo in doubt; 2) [listing 1 of 2 here]	–	–	–	> 30	–	IC50 [1]: 1.97 µg/mL (≈ 6.62 µM); IC50 (Plasmodium falciparum [2]): 10 µg/mL (≈ 33.6 µM); IC50 (Trypanosoma cruzi): 37.3 µg/mL (≈ 125 µM); IC50 (Plasmodium falciparum [3]): 4 µg/mL (≈ 13.4 µM)
CCCC(O)CCCC[C@@H]1CCC[C@@H]2N[C@H](C)[C@@H](O)C[C@H]12 (stereo in doubt; 2) [listing 2 of 2 here]	–	–	–	–	–	NA (Microbotryum violaceum): inactive; NA [5]: inactive; NA [4]: inactive
C[C@@H]1CC[C@H]2[C@@H](C)C(=O)O[C@@H]3O[C@@]4(C)CC[C@@H]1[C@]32OO4 [ARTEMISININ]	–	0.003 (≈ 0.0106 µM)	0.001 (≈ 0.00354 µM)	–	–	–
CCCCC/C=C/C(=O)O[C@H]1C[C@@H]2[C@H](CCCCC(O)CCC)CCC[C@@H]2N[C@@H]1C (stereo partly specified) [LEPADIN E]	0.38 (≈ 0.901 µM)	0.9 (≈ 2.13 µM)	0.4 (≈ 0.949 µM)	16.2 (≈ 38.4 µM)	2.2 (≈ 5.22 µM)	–
CCCCC/C=C/C(=O)O[C@H]1C[C@@H]2[C@H](CCCCC(O)CCC)CCC[C@@H]2N[C@H]1C (stereo partly specified) [LEPADIN F]	0.23 (≈ 0.545 µM)	0.3 (≈ 0.711 µM)	0.2 (≈ 0.474 µM)	18.3 (≈ 43.4 µM)	2.6 (≈ 6.17 µM)	–
Nc1nc(N)nc(Nc2ccc([As]3SCC(CO)S3)cc2)n1 (stereo unspecified) [MELARSOPROL]	0.0026	–	–	–	0.6	–
